# The list is not random: actives were taken first. Their share in the collection is about 4.1%.
# KCNK3 inh: human KCNK3 channel inhibition, primary screen; AID 602410; CHO-KCNK3 thallium flux, FluxOR fluorescence; hits give low values; B-score at 10 µM; hit rate 0.84% among 340,000; O14649;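 active means B-score under library mean minus 4 SD, starting fluorescence ratio at most library mean plus 5 SD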;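 further: more negative B-score means stronger inhibition of thallium flux through KCNK3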
# Cl transport mod: modulators of human KCC2 chloride dependent transport. KCC2 cells, thallium flux FluoZin-2 fluorescence. B-score of Tl+ flux slope (higher = more flux/activation; lower = inhibition) at 10 µM. hit rate 2.2% among 190,000;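 active means thallium flux slope and its plate-corrected score both differing from the plate sample mean at a set confidence after two filtering rounds, in either direction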;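 further: slope of fluorescence scaled to starting intensity during 10 to 20 s after thallium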
# Target sequence (Q9H2X9 whole entry, looked up): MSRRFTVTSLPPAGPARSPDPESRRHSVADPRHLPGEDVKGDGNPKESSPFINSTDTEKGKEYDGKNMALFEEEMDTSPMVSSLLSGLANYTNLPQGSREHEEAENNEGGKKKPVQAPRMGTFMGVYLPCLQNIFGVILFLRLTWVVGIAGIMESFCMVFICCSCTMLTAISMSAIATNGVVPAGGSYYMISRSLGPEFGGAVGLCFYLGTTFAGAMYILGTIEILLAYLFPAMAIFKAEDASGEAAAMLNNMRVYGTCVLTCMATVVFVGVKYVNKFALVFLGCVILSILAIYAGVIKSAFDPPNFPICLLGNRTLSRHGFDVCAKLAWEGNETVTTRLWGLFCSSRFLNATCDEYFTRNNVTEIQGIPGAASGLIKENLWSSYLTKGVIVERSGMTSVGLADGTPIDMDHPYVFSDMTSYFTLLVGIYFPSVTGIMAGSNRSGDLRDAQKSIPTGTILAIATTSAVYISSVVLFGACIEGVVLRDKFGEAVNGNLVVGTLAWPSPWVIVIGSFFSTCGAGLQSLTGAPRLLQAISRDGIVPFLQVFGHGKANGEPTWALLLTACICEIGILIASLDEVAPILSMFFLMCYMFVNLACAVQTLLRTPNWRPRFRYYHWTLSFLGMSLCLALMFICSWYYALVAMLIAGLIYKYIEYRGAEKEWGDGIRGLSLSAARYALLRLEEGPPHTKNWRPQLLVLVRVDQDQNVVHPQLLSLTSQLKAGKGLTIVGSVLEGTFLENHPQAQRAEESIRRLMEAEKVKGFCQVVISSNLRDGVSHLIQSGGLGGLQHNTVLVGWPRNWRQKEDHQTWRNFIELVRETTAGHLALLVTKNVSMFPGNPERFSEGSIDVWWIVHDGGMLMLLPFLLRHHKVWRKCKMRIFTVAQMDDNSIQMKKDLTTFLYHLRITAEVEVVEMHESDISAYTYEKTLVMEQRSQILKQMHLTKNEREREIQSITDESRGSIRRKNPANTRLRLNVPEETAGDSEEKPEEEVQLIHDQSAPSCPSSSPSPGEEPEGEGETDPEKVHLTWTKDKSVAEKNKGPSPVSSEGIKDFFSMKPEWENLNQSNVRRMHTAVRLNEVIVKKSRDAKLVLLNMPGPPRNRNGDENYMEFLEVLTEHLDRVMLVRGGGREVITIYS
# KCNQ1 act: human KCNQ1 channel potentiation or activation | CHO-K1 KCNQ1, thallium flux FluxOR fluorescence; hits give high values | B-score at 10 µM | hit rate 0.35% among 310,000;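 active means fluorescence ratio B-score, a plate-corrected score, at least three library SD, with initial intensity B-score within 5 SD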
#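 Doses: Single concentration per compound, DMSO matched to controls | Test system: KCNQ1-transfected CHO-K1 cells | Timing: 90 min dye loading and 20 min compound exposure, both at room temperature | Measured by: Kinetic FluxOR thallium fluorescence, 10-s 1-Hz baseline, 110-s post-stimulus read | Medium: Assay buffer with matched DMSO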
# hERG rescue: hERG (human) protection from proarrhythmic block. CHO-hERG, FluxOR thallium flux, dofetilide IC70 present. activation (rescue from dofetilide block), less the hit threshold, % at 10 µM. hit rate 0.51% among 310,000. AID 1511;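 active means activation above the mean of controls blocked by dofetilide plus 5 SD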;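 further: thallium influx through hERG after potassium depolarization seen as dye fluorescence rise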
# KCNK9 inh: inhibitors of human KCNK9 two-pore domain potassium channel; HEK293 KCNK9, FluxOR thallium flux fluorescence; hits give low values; B-score at 10 µM; AID 488922; hit rate 1.2% among 310,000;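 active means ratio B-score over 3 SD below the library mean, with starting fluorescence within 5 SD of its mean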;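 further: negative B-score means less thallium flux so channel inhibition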
# KCNQ1 block: inhibitors of human KCNQ1 potassium channel. P51787. CHO-K1 KCNQ1, FluxOR thallium flux fluorescence; hits give high values. B-score at 10 µM. hit rate 1.3% among 310,000. AID 2642;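 active means compounds whose thallium flux B-score, printed positive for inhibition, exceeds three library SD while starting fluorescence stays within three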;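 further: channel opened by potassium depolarization with thallium stimulus after 20 min compound exposure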
# KCNK9 block conf: human KCNK9 inhibitor confirmation; inhibition, % at 10 µM; hit rate 43% among 4,900; AID 492992; shares compounds with KCNK9 inh; HEK293 KCNK9 cells, FluxOR thallium flux fluorescence;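 active means thallium signal inhibited by more than 5 SD of the compound-free buffer control wells, on both duplicate plates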;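 further: 0% = assay buffer control wells without compound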
# Kir21 sel: selectivity of KCNK9 modulators against mouse Kir2.1; Kir2.1 cells, FluxOR thallium flux fluorescence; shares compounds with KCNK9 inh; hit rate 4% among 4,900; inhibition, % at 10 µM; AID 492993;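 active means thallium signal drop more than 5 SD beyond the mean of the no-compound control wells, seen in both duplicate plates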;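 further: signal is fluorescence rise after thallium addition divided by baseline fluorescence; plate controls were assay buffer only for no effect and full block by chlorpromazine control for full effect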
# HEK293 Tl ctr: second counter-screen for KCNK9 modulators: effect in non-induced cells; shares compounds with KCNK9 inh; non-induced KCNK9-HEK293, FluxOR thallium flux; inhibition, % at 10 µM; hit rate 40% among 4,900;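 active means thallium signal drop beyond 5 SD of the untreated control mean, on both duplicate plates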;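 further: plate controls were buffer only IC0 wells for no effect and SID17386958 at its maximal inhibitory level for full effect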
# KCNK3 inh conf: human KCNK3 channel inhibition, confirmation assay. AID 651638. CHO-KCNK3 thallium flux, FluxOR fluorescence; 0% buffer, 100% carvedilol maximal block. shares compounds with KCNK3 inh. hit rate 99% among 2,400. ratio percent of control, % at 10 µM;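 active means ratio percent of control, averaged over triplicates, above buffer control mean plus 5 SD, cut at about 64% in these data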;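 further: ratio is the fluorescence rise from min to max over baseline after thallium stimulus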
# KCNK3 uninduced: activity in cells without induced KCNK3 expression. shares compounds with KCNK3 inh. non-induced KCNK3 parental cells, FluxOR thallium flux; hits give low values. thallium flux ratio (lower = more inhibition) at 10 µM. hit rate 40% among 2,400. AID 651747;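 active means thallium flux ratio, averaged over three wells, more than 5 SD below the buffer control mean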;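 further: host cells are CHO cells without KCNK3 induction; ratio is peak minus trough fluorescence over baseline then normalized to buffer controls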
# Numbers without * were called inactive; i = inactive; . = no result shown.
SMILES,KCNK3 inh,Cl transport mod,KCNQ1 act,hERG rescue,KCNK9 inh,KCNQ1 block,KCNK9 block conf,Kir21 sel,HEK293 Tl ctr,KCNK3 inh conf,KCNK3 uninduced
C#CCN(Cc1ccco1)C(=O)c1cc(COc2ccc(F)cc2Cl)on1,-11*,-1.6,i,-7,-9.3*,i,i,i,34%*,115*,0.15*
Cc1sc2nc(C3CC3)nc(N3CCN(C(=O)c4ccc(F)cc4)CC3)c2c1C,-13*,.,i,-7,-14*,i,29%*,i,28%*,92*,i
COc1ccccc1NC(=S)NC(=O)CCCOc1ccc(Cl)cc1Cl,-10*,-0.0055,i,-2,-23*,i,58%*,i,30%*,117*,i
Cc1cc(OCc2n[nH]c(=S)n2-c2ccccc2)ccc1Cl,i,.,i,-11,i,i,.,.,.,.,.
CC1CCN(C(=O)N2c3ccccc3Sc3ccccc32)CC1,-11*,-0.38,i,-18,-9.3*,11*,58%*,i,46%*,113*,0.13*
CCn1cc(Br)c(C(=O)Nc2ccc(F)c(Cl)c2)n1,-11*,-1.1,i,-16,-12*,i,46%*,i,30%*,104*,i
CC1(CCC(=O)N2CCCC(Nc3ccc(F)cc3)C2)CC1 (stereo not given),i,.,i,-11,i,i,i,i,i,.,.
COc1ccc(Cl)cc1C(=O)NNC(=O)c1cccs1,i,.,.,.,.,.,.,.,.,.,.
CSc1nc(N2CCN(c3ccccc3Cl)CC2)c2ccccc2n1,i,-0.25,i,-12,-14*,i,60%*,i,34%*,104*,i
COc1ccccc1NC(=O)c1ccc(NC(=O)c2ccco2)cc1,i,.,i,-4,i,i,.,.,.,.,.
CC(C)(C)c1ccc(C(=O)NNC(=O)c2cccc(Br)c2)cc1,i,0.013,i,-5,i,i,.,.,.,.,.
Cc1ccc(CSc2nc3ccccc3c(=O)n2Cc2ccco2)cc1,-8.9*,1,i,-9,-18*,i,80%*,i,45%*,115*,0.16*
Cc1cccc(C)c1NC(=S)Nc1ccc(Cl)c(Cl)c1,-12*,4.4,i,-14,-9.1*,8*,48%*,i,i,86*,0.14*
Cc1ccc(CCC(=O)Nc2ccc(C#N)cc2)o1,i,.,i,-4,i,i,.,.,.,.,.
CCN1c2ccccc2-c2nc3ccccc3n2C1c1ccco1 (stereo not given),-9.2*,.,i,-17,-9.1*,i,40%*,28%*,44%*,128*,0.14*
Cc1cccc(Nc2nnc(-c3ccc(N4CCOCC4)c([N+](=O)[O-])c3)c3ccccc23)c1,i,-0.48,i,-8,i,i,i,i,i,.,.
Cc1ccc(-n2c(C)c(C)c3c(N)ncnc32)cc1,i,.,i,-8,i,i,.,.,.,.,.
CC1(C)Cc2cccc(Oc3cc(NN4CCCCC4)c([N+](=O)[O-])cc3[N+](=O)[O-])c2O1,-12*,.,i,-7,-14*,6*,56%*,i,40%*,88*,i
CC(OC(=O)CN1C(=O)c2ccccc2C1=O)C(=O)NC1CCCCC1 (stereo not given),i,.,i,-3,i,i,.,.,.,.,.
O=C(CNC(=O)c1ccc(Cl)cc1Cl)NCC1CCCO1 (stereo not given),i,.,i,-8,i,i,.,.,.,.,.
